Our source for the Ratio and Ki values is ChEMBL document CHEMBL1144410, “Synthesis of 3-arylpiperazinylalkylpyrrolo[3,2-d]pyrimidine-2,4-dione derivatives as novel, potent, and selective alpha1-adrenoceptor ligands” (J Med Chem, 2005).

For orientation: Ki means the dissociation constant of the complex between target and ligand, obtained from inhibition or displacement. The low end stands for higher affinity, the high end for lower affinity.

Test [1] concerns the target Serotonin 1a (5-HT1a) receptor/Adrenergic receptor alpha-1 (Rattus norvegicus) (UniProt P15823+P23944+P43140+P19327). As to the kind of experiment: Relative binding affinity for 5-hydroxytryptamine 1A and Alpha-1 adrenergic receptors. The test is classed as protein assay.
In test [2] the target is T1, 5-hydroxytryptamine receptor 1A (Rattus norvegicus, UniProt P19327).
T1 sequence (P19327 whole entry): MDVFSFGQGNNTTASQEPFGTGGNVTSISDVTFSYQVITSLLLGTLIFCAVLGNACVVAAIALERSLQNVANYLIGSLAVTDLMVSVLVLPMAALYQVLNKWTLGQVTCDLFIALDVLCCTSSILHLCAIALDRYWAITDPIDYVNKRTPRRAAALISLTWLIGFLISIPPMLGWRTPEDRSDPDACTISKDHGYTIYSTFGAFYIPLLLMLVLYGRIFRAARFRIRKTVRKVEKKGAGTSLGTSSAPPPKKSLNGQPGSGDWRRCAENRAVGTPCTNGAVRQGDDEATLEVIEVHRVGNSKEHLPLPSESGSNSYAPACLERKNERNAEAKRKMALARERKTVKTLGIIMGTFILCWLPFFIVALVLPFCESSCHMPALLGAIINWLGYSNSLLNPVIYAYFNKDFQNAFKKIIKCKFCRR
As to the kind of experiment: Inhibition of [3H]8-OH-DPAT binding to 5-hydroxytryptamine 1A receptor from rat hippocampus. Type of test: tissue-based. Summed up:
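Membranes: tissue homogenized in ice-cold 50 mM Tris-HCl pH 7.4, spun 50000g, preincubated 37 °C 10 min, washed. Incubation buffer 50 mM Tris-HCl pH 7.7, 10 µM pargyline, 4 mM CaCl2. [3H]8-OH-DPAT 1 nM final, 30 min, 25 °C; nonspecific with 10 µM 5-HT. Stopped by GF/B filtration, scintillation counting. IC50 from dose-inhibition curves, converted to Ki; mean ± SD of three experiments.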

Test [3] addresses T2, Adrenergic receptor alpha-1 (Rattus norvegicus, UniProt P15823+P23944+P43140).
T2 sequence (P15823 whole entry): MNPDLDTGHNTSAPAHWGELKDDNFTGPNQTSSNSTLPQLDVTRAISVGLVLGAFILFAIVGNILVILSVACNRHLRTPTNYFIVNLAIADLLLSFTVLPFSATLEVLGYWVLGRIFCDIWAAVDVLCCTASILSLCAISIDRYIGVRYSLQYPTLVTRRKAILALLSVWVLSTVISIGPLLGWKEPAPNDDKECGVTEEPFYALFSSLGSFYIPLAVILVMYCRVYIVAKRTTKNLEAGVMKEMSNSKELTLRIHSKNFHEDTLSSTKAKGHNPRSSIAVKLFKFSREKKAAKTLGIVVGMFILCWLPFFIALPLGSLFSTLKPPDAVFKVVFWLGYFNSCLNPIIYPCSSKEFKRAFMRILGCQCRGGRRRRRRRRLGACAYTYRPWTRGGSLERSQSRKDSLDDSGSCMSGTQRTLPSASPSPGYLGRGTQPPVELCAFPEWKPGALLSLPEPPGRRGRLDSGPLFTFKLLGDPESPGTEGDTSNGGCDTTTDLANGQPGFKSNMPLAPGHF
T2 sequence (P23944 whole entry): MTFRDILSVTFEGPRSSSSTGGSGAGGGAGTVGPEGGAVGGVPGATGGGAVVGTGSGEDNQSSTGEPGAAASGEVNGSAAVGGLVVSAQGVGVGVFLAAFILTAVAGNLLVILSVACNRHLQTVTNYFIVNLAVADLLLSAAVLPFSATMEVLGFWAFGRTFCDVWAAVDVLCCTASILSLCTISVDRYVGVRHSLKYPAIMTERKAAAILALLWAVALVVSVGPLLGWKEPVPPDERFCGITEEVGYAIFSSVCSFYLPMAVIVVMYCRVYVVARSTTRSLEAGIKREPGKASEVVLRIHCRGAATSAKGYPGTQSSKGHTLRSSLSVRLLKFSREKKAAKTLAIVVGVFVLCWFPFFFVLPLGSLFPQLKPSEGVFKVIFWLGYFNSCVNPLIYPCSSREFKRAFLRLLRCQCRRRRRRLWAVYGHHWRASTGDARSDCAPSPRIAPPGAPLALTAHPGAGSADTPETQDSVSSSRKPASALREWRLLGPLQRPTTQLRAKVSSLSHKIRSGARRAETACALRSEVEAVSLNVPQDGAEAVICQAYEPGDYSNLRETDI
T2 sequence (P43140 whole entry): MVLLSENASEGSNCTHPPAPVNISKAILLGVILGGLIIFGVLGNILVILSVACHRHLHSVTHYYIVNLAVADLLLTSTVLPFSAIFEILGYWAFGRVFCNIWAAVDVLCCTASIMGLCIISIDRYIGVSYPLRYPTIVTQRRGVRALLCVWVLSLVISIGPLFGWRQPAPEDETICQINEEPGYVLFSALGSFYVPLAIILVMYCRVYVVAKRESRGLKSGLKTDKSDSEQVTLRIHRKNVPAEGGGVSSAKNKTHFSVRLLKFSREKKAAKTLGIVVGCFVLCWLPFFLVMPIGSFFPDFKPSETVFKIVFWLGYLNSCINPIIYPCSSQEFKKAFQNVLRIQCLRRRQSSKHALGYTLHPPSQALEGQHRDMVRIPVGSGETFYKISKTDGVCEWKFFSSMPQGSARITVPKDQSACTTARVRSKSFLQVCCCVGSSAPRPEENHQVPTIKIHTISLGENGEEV
As to the kind of experiment: Inhibition of [3H]prazosin binding to Alpha-1 adrenergic receptor from rat cortex. Put shortly: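 Prepared membranes resuspended in 50 mM Tris-HCl pH 7.7 with 10 µM pargyline and 0.1% ascorbic acid. [3H]prazosin 0.2 nM final, 30 min, 25 °C; nonspecific binding with 3 µM phentolamine. Bound ligand collected on GF/B filters, counted by liquid scintillation. Ki derived from IC50 of dose-inhibition curves; mean ± SD of three separate experiments.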

Test [4] is filed under the species Rattus norvegicus. As to the kind of experiment: Relative binding affinity for Dopamine D2 and Alpha-1 adrenergic receptors.
Test [5] is filed under the species Rattus norvegicus. The test can be described thus: Relative binding affinity for Dopamine D1 and Alpha-1 adrenergic receptors.
The target of test [6] is D(2) dopamine receptor (Rattus norvegicus, UniProt P61169). As to the kind of experiment: Inhibition of [3H]spiperone binding to Dopamine receptor D2 from rat striatum. Summed up: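 Membrane incubation in 50 mM Tris-HCl pH 7.1 with 10 µM pargyline, 120 mM NaCl, 5 mM KCl, 2 mM CaCl2, 1 mM MgCl2 and 0.1% ascorbic acid. [3H]spiperone 0.2 nM final, 15 min at 37 °C; 100 µM (-)-sulpiride for nonspecific binding. Vacuum filtration through GF/B, scintillation counting; Ki from IC50 of dose-inhibition curves, mean ± SD of three runs.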

For test [7], the target named is D(1A) dopamine receptor (Rattus norvegicus, UniProt P18901). As to the kind of experiment: Inhibition of [3H]SCH-23390 binding to Dopamine receptor D1 from rat striatum. Summed up: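 Ligand was [3H]SCH23390 at 0.4 nM final, 15 min, 25 °C; nonspecific binding defined with 10 µM (-)-cis-flupentixol. Filtration on GF/B, liquid scintillation counting. IC50 fitted, Ki derived; mean ± SD, n=3.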

Molecules are shown by their SMILES. A value given as a limit tells only on which side of the number the result lay.

Sequence of D(1A) dopamine receptor (P18901 whole entry): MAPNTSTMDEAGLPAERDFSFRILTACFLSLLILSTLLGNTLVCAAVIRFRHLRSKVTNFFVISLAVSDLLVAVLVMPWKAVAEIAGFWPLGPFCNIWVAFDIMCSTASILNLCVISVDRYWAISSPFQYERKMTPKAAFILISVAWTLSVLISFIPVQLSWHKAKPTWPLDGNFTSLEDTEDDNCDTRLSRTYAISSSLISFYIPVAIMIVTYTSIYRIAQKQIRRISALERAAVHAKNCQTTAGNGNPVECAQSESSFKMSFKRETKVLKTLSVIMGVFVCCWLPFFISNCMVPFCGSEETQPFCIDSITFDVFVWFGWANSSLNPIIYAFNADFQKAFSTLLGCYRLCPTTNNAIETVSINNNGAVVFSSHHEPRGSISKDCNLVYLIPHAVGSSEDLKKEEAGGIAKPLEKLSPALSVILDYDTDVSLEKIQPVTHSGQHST
Sequence of D(2) dopamine receptor (P61169 whole entry): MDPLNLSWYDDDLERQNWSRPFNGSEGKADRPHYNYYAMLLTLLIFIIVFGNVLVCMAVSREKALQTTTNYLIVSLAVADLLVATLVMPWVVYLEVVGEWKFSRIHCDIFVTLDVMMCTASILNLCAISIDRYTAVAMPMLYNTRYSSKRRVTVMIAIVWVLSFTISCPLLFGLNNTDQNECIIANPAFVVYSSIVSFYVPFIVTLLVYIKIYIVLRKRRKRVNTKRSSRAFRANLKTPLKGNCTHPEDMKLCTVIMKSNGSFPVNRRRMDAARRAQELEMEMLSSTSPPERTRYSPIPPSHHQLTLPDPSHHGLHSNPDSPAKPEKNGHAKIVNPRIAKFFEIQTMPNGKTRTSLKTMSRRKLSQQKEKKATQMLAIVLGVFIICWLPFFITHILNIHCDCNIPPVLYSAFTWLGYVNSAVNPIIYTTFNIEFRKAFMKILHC

Consider `O=c1[nH]c2cc[nH]c2c(=O)n1CCCN1CCN(c2ccccc2Cl)CC1`, for which the Ratio in test [1] was 6.3. The values for the Ki in test [2] and in test [3] were 376 nM and 59.78 nM, respectively.

As to `Cc1ccc(-c2cc3[nH]c(=O)n(CCN4CCN(c5ccccc5Cl)CC4)c(=O)c3[nH]2)cc1`, the Ratio in test [4], in test [1] and in test [5] was greater than 500 throughout. Further, the Ki was greater than 10000 nM in test [2], greater than 10000 nM in test [6], greater than 10000 nM in test [7] and 17.26 nM in test [3].

`COc1ccccc1N1CCN(CCn2c(=O)[nH]c3c([nH]c4ccccc43)c2=O)CC1`: the Ratio in test [1] was 238.

Turning to `COc1ccc(-c2cc3[nH]c(=O)n(CCN4CCN(c5ccccc5Cl)CC4)c(=O)c3[nH]2)cc1`, the Ratio in test [4] is 0.65; in test [1] it was greater than 2500; in test [5], greater than 2500. Also, the Ki in test [2] is greater than 10000 nM; in test [6], 2.23 nM; in test [7] it was greater than 10000 nM; in test [3], 3.4 nM.

`COc1ccccc1N1CCN(CCn2c(=O)[nH]c3cc(-c4cccc(Cl)c4)[nH]c3c2=O)CC1`: the Ratio in test [1] came to 0.87. The inhibition constant Ki was 16.9 nM in test [2] and 19.32 nM in test [3].

For the compound `O=c1[nH]c2cc[nH]c2c(=O)n1CCN1CCN(c2ccccc2Cl)CC1`, the Ratio in test [4] was 343; in test [1], 594; in test [5], greater than 10000. The Ki in test [2] was 559 nM; in test [6], 322 nM; in test [7] it was greater than 10000 nM; in test [3] it was 0.94 nM.

`COc1ccccc1N1CCN(CCn2c(=O)[nH]c3cc(-c4ccc(C)cc4)[nH]c3c2=O)CC1`: the values for the Ratio in test [4], in test [1] and in test [5] were 9.7, greater than 4500 and greater than 4500, respectively. Moreover, the Ki was greater than 10000 nM in test [2], 19.9 nM in test [6], greater than 10000 nM in test [7] and 2.05 nM in test [3].

Turning to `COc1ccccc1N1CCN(CCn2c(=O)[nH]c3cc(-c4ccccc4Cl)[nH]c3c2=O)CC1`, the Ratio in test [1] came to 21. Also, the values for the Ki in test [2] and in test [3] were 16.1 nM and 0.76 nM, respectively.

For the compound `COc1ccccc1N1CCN(CCn2c(=O)[nH]c3cc(-c4ccc(Cl)cc4)[nH]c3c2=O)CC1`, the Ratio in test [4] is 0.47; in test [1] it was greater than 1000; in test [5], greater than 1000. In addition, the Ki is greater than 10000 nM in test [2], 3.64 nM in test [6], greater than 10000 nM in test [7] and 7.68 nM in test [3].

As for `COc1ccccc1N1CCN(CCn2c(=O)[nH]c3cc[nH]c3c2=O)CC1`, the Ratio in test [1] came out at 282. Besides, the inhibition constant Ki in test [2] amounted to 651 nM; in test [3], 2.31 nM.

Consider `O=c1[nH]c2c([nH]c3ccccc32)c(=O)n1CCN1CCN(c2ccccc2Cl)CC1`, for which, in test [1], the Ratio is greater than 15000. In addition, the Ki was greater than 10000 nM in test [2] and 0.53 nM in test [3].

Regarding `COc1ccccc1N1CCN(CCCn2c(=O)[nH]c3cc[nH]c3c2=O)CC1`, in test [1], the Ratio was determined as 6.9. Besides, the figures for the Ki in test [2] and in test [3] were 193 nM and 28.01 nM, respectively.

As to `COc1ccc(N2CCN(CCn3c(=O)[nH]c4cc(-c5ccccc5)[nH]c4c3=O)CC2)cc1`, the Ki in test [2] and in test [3] was greater than 10000 nM each time.

As for `O=c1[nH]c2cc(-c3ccc(Cl)cc3)[nH]c2c(=O)n1CCN1CCN(c2ccccc2Cl)CC1`, the Ratio in test [4], in test [1] and in test [5] was greater than 800 throughout. Also, the Ki in test [2] is greater than 10000 nM; in test [6], greater than 10000 nM; in test [7], greater than 10000 nM; in test [3], 11.7 nM.

Turning to `O=c1[nH]c2cc(-c3ccccc3Cl)[nH]c2c(=O)n1CCN1CCN(c2ccccc2Cl)CC1`, the values for the Ratio in test [4], in test [1] and in test [5] were 60, greater than 20000 and greater than 20000, respectively. For the same compound, the Ki in test [2] was greater than 10000 nM; in test [6] it was 27.8 nM; in test [7] it was greater than 10000 nM; in test [3], 0.46 nM.

Take `O=c1[nH]c2cc(-c3ccccc3)[nH]c2c(=O)n1CCCN1CCN(c2ccccc2Cl)CC1`: the Ratio in test [1] turned out to be 2.1. The Ki in test [2] amounted to 130 nM; in test [3], 62.37 nM.

Consider `Cc1ccc(-c2cc3[nH]c(=O)n(CCCN4CCN(c5ccccc5Cl)CC4)c(=O)c3[nH]2)cc1`, for which the Ratio in test [1] was greater than 90. In addition, the results for the Ki in test [2] and in test [3] were greater than 10000 nM and 110.1 nM, respectively.

`O=c1[nH]c2cc(-c3ccccc3)[nH]c2c(=O)n1CCN1CCN(c2ccccc2Cl)CC1`: the Ratio in test [1] amounted to 32. Besides, the Ki in test [2] was determined as 35 nM; in test [3] it was 1.08 nM.

Take `COc1ccccc1N1CCN(CCCn2c(=O)[nH]c3cc(-c4ccc(C)cc4)[nH]c3c2=O)CC1`: the Ratio in test [1] turned out to be 1.73. Further, the results for the Ki in test [2] and in test [3] were 83 nM and 47.88 nM, respectively.

Turning to `COc1ccccc1N1CCN(CCCn2c(=O)[nH]c3cc(-c4ccccc4)[nH]c3c2=O)CC1`, the Ratio in test [1] is 18. Further, the values for the Ki in test [2] and in test [3] were 22.4 nM and 1.23 nM, respectively.

For the compound `COc1ccccc1N1CCN(CCn2c(=O)[nH]c3cc(-c4ccccc4)[nH]c3c2=O)CC1`, the Ratio in test [1] amounted to 46. Moreover, the inhibition constant (Ki) was found to be 24 nM in test [2] and 0.52 nM in test [3].
